Paper PMC12120116 (Scientific Reports, 2025)
pIC50: −log10 of the molar value. “And” between values parts separate entries of the source, which are not always exact repeats. Identical values can stand only once. “Also recorded” adds a separate entry of the source.

What was measured:
[1] = rodent models; cited from earlier work
[2] = system: A. franciscana larvae; test: Pathway enrichment analysis; type: in vivo, Artemia franciscana; settings: sublethal concentrations (LC10 at 48 h)
[3] = system: Artemia franciscana larvae; test: Acute toxicity assay; type: in vivo; settings: for Mortality %: corrected, mean ± SEM; for LC1 (20% of the LC10): 20% of the LC10 at 24 h, sublethal concentration used for metabolomics; for LC10 (lethal concentration 10%): probit regression
[4] = Acute toxicity assay; type: in vivo, Artemia franciscana; settings: Artemia franciscana, in vivo, pH 8.5
[5] = system: MCF-7 cell line; settings: cited from earlier work
[6] = system: A. franciscana larvae; test: Untargeted LC-MS/MS metabolomics of larvae at sublethal concentrations; type: in vivo, Artemia franciscana
[7] = system: Artemia franciscana larvae; test: Teratogenic effect; type: in vivo; settings: for Body length: mean ± SEM
Procedure, shortened: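 Larvae came from cysts hatched 24 h in aerated ASW (pH ≅ 8.5, 28 °C). Thirty larvae were incubated in 1 mL of test-compound dilution (from DMSO stock, 0.17% DMSO, sonicated) at 25–26.5 °C for 24 h and 48 h. Ten larvae per tube had eye-to-tail length measured from images. A linear mixed-effects model (experiment as random effect) compared each treatment with time-matched ASW + 0.17% DMSO vehicle, with Dunnett adjustment.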

[8] = system: rodent models; settings: cited from earlier work
[9] = system: A. franciscana larvae; test: ChemRICH chemical similarity enrichment analysis of deregulated metabolites; type: in vivo, Artemia franciscana
[10] = system: A. salina; settings: 2500 mg/L (15 mM); ref 10 (Lestari et al. 2017); cited from earlier work
[11] = LC1 and LC10, 24 and 48 h, vs vehicle control

Q: For `CCCC(CCC)C(=O)Nc1ccccc1O` [HO-AAVPA, N-(2-hydroxyphenyl)-2-propylpentanamide], which “Bioavailability compared to VPA” value [1] is on record?
A: higher bioavailability

Q: What about the “Major deregulated / most impacted metabolic pathways” value [2] of the same compound?
A: sphingolipid and glycerophospholipid metabolism; also recorded: glycerophospholipid and sphingolipid metabolism

Q: And the Mortality % ([3]; 0.18 mM (42.36 mg/L), 24 h)?
A: 1.03 ± 1.15%

Q: What about the Mortality % ([3]; 0.18 mM (42.36 mg/L), 48 h) of the same compound?
A: 16.96 ± 6.69%

Q: And the Mortality % ([3]; 0.32 mM (75.31 mg/L), 24 h)?
A: 10.41 ± 5.92%

Q: What about the Mortality % ([3]; 0.32 mM (75.31 mg/L), 48 h) of the same compound?
A: 30.34 ± 15.25%

Q: What about the Mortality % ([3]; 0.56 mM (131.78 mg/L), 24 h) of the same compound?
A: 60.16 ± 18.53 %

Q: And the Mortality % ([3]; 0.56 mM (131.78 mg/L), 48 h)?
A: 77.3 ± 13.49 %

Q: And the Mortality % ([3]; 1.00 mM (235.33 mg/L), 24 h)?
A: 97.81 ± 1.1 %

Q: And the Mortality % ([3]; 1.00 mM (235.33 mg/L), 48 h)?
A: 100 ± 0 %

Q: What about the “LC1 (20% of the LC10)” value [3] of the same compound?
A: 0.04 mM

Q: And the “LC10 (lethal concentration 10%)” value ([3]; 48 h)?
A: 0.13 mM and 29.49 mg/L

Q: And the “Toxicity compared to VPA” value ([3]; acute toxicity, 24 and 48 h)?
A: high toxicity; also recorded: higher toxic effects

Q: And the LC50 at 24 h [4]?
A: 450 µM and 106 µg/mL

Q: What about the LC50 at 48 h [4] of the same compound?
A: 320 µM and 75.8 µg/mL

Q: What about the pIC50 [5] of the same compound?
A: 3.32

Q: What about the “Abundance of L-glutamine, L-asparagine, dihydrothymine and dihydrouracil” value [6, 11] of the same compound?
A: did not produce any significant impact

Q: What about the “Abundance of L-serine and isobutyryl-L-carnitine” value [6, 11] of the same compound?
A: did not produce any significant impact

Q: And the “Oxysterols (3beta,7alpha-dihydroxy-5-cholestenoate, 3b-hydroxy-5-cholenoic acid, 7-ketodeoxycholic acid, 4alpha-carboxy-5alpha-cholesta-8-en-3beta-ol)” value ([6]; LC10)?
A: increased

Q: What about the “Abundance of some triacylglycerides (TG)” value ([6]; both concentrations, only at 24 h) of the same compound?
A: downregulated

Q: What about the “Abundance of 7E,9E,11-Dodecatrienyl acetate” value ([6]; most notable change, vs vehicle control) of the same compound?
A: downregulation

Q: And the “Abundance of mintsulfide, 3beta,7alpha-Dihydroxy-5-cholestenoate and 4alpha-Carboxy-5alpha-cholesta-8-en-3beta-ol” value ([6]; vs vehicle control)?
A: raised the abundance

Q: And the Body length ([7]; 0.10 mM (23.53 mg/L), 24 h)?
A: 0.79 ± 0.011

Q: And the Body length ([7]; 0.10 mM (23.53 mg/L), 48 h)?
A: 0.82 ± 0.014

Q: And the Body length ([7]; 0.18 mM (42.36 mg/L), 24 h)?
A: 0.77 ± 0.007

Q: And the Body length ([7]; 0.18 mM (42.36 mg/L), 48 h)?
A: 0.78 ± 0.015

Q: What about the Body length ([7]; 0.32 mM (75.31 mg/L), 24 h) of the same compound?
A: 0.76 ± 0.01

Q: What about the Body length ([7]; 0.32 mM (75.31 mg/L), 48 h) of the same compound?
A: 0.83 ± 0.011

Q: What about the Body length ([7]; 0.56 mM (131.78 mg/L), 24 h) of the same compound?
A: 0.7 ± 0.014

Q: What about the Body length ([7]; 0.56 mM (131.78 mg/L), 48 h) of the same compound?
A: 0.69 ± 0.022

Q: And the Body length ([7]; 1.00 mM (235.33 mg/L), 24 h)?
A: 0.66 ± 0.018

Q: And the Body length ([7]; 1.00 mM (235.33 mg/L), 48 h)?
A: 0.58 ± 0.018

Q: What about the “Teratogenicity compared to VPA” value ([7]; larvae length as morphological indicator) of the same compound?
A: lower teratogenicity; also recorded: lower teratogenic

Q: What about the “Toxicity compared to VPA” value [8] of the same compound?
A: lower toxicity

Q: And the “Triacylglycerides cluster, abundance of metabolites” value ([9]; LC1, 24 h)?
A: decreased

Q: And the “Triacylglycerides cluster, abundance of metabolites” value ([9]; LC10, 24 h)?
A: increased

Q: What about the “Glycerophosphocholines and glycerophosphoethanolamines clusters” value ([9]; both concentrations, 48 h) of the same compound?
A: mixed changes

Q: And the Malonyl carnitine ([9]; fatty acid esters, LC1 and LC10, 24 and 48 h)?
A: most sustained alterations

Q: With `CCCC(CCC)C(=O)O` [VPA, valproic acid] as the compound, how does the “Major deregulated / most impacted metabolic pathways” value [2] read?
A: alanine, aspartate, and glutamate metabolism

Q: And the Mortality % ([3]; 3 mM (499 mg/L), 24 h)?
A: 1.19 ± 3.15%

Q: And the Mortality % ([3]; 3 mM (499 mg/L), 48 h)?
A: 7.06 ± 3.61%

Q: And the Mortality % ([3]; 5.4 mM (897 mg/L), 24 h)?
A: 1.83 ± 3.66%

Q: What about the Mortality % ([3]; 5.4 mM (897 mg/L), 48 h) of the same compound?
A: 4.98 ± 4.86%

Q: What about the Mortality % ([3]; 9.6 mM (1595 mg/L), 24 h) of the same compound?
A: 10.08 ± 8.85%

Q: And the Mortality % ([3]; 9.6 mM (1595 mg/L), 48 h)?
A: 26.43 ± 8.52%

Q: What about the Mortality % ([3]; 16.8 mM (2792 mg/L), 24 h) of the same compound?
A: 11.11 ± 11.85%

Q: What about the Mortality % ([3]; 16.8 mM (2792 mg/L), 48 h) of the same compound?
A: 29.41 ± 11.96%

Q: What about the Mortality % ([3]; 30 mM (4986 mg/L), 24 h) of the same compound?
A: 35.05 ± 12.82%

Q: What about the Mortality % ([3]; 30 mM (4986 mg/L), 48 h) of the same compound?
A: 62.42 ± 14.69 %

Q: And the Mortality % ([3]; 54 mM (8974 mg/L), 24 h)?
A: 37.32 ± 15.84 %

Q: And the Mortality % ([3]; 54 mM (8974 mg/L), 48 h)?
A: 82.22 ± 9.04 %

Q: And the Mortality % ([3]; 96 mM (15,954 mg/L), 24 h)?
A: 70.18 ± 14.77 %

Q: What about the Mortality % ([3]; 96 mM (15,954 mg/L), 48 h) of the same compound?
A: 96.35 ± 2.13 %

Q: What about the Mortality % ([3]; 168 mM (27,920 mg/L), 24 h) of the same compound?
A: 98.85 ± 1.15 %

Q: And the Mortality % ([3]; 168 mM (27,920 mg/L), 48 h)?
A: 100 ± 0 %

Q: And the “LC1 (20% of the LC10)” value [3]?
A: 1.79 mM

Q: And the “Concentration at which 100% lethality was achieved” value ([3]; 48 h)?
A: above 96 mM

Q: And the “LC10 (lethal concentration 10%)” value ([3]; 48 h)?
A: 4.71 mM and 783.1 mg/L

Q: What about the LC50 [4] of the same compound?
A: > 1000 µg/mL

Q: What about the LC50 at 24 h [4] of the same compound?
A: 41.1 mM

Q: What about the LC50 at 48 h [4] of the same compound?
A: 18.7 mM

Q: And the Lethality [10]?
A: 100%

Q: And the Body length ([7]; 3 mM (499 mg/L), 24 h)?
A: 0.78 ± 0.008

Q: What about the Body length ([7]; 3 mM (499 mg/L), 48 h) of the same compound?
A: 0.8 ± 0.01

Q: What about the Body length ([7]; 5.4 mM (897 mg/L), 24 h) of the same compound?
A: 0.74 ± 0.012

Q: And the Body length ([7]; 5.4 mM (897 mg/L), 48 h)?
A: 0.77 ± 0.012

Q: What about the Body length ([7]; 9.6 mM (1595 mg/L), 24 h) of the same compound?
A: 0.69 ± 0.011

Q: And the Body length ([7]; 9.6 mM (1595 mg/L), 48 h)?
A: 0.68 ± 0.021

Q: What about the Body length ([7]; 16.8 mM (2792 mg/L), 24 h) of the same compound?
A: 0.67 ± 0.009

Q: And the Body length ([7]; 16.8 mM (2792 mg/L), 48 h)?
A: 0.66 ± 0.017

Q: And the Body length ([7]; 30 mM (4986 mg/L), 24 h)?
A: 0.67 ± 0.008

Q: What about the Body length ([7]; 30 mM (4986 mg/L), 48 h) of the same compound?
A: 0.64 ± 0.013

Q: What about the Body length ([7]; 54 mM (8974 mg/L), 24 h) of the same compound?
A: 0.61 ± 0.015

Q: What about the Body length ([7]; 54 mM (8974 mg/L), 48 h) of the same compound?
A: 0.57 ± 0.017

Q: What about the Body length ([7]; 96 mM (15,954 mg/L), 24 h) of the same compound?
A: 0.56 ± 0.011

Q: And the Body length ([7]; 96 mM (15,954 mg/L), 48 h)?
A: 0.54 ± 0.01

Q: And the Body length ([7]; 168 mM (27,920 mg/L), 24 h)?
A: 0.52 ± 0.014

Q: And the Body length ([7]; 168 mM (27,920 mg/L), 48 h)?
A: 0.5 ± 0.011

Q: What about the “Ceramide and glycerophosphoinositol clusters, abundance of metabolites” value ([9]; LC10, sustained up to 48 h) of the same compound?
A: downregulates

Q: And the “Lipid abundance (glycerophospholipid subclasses, linoleic acid and derivatives)” value ([9]; especially LC1, 48 h)?
A: increases

Q: And the “C2-C6 acylcarnitines (fatty acid esters cluster)” value ([9]; lowest concentration (LC1))?
A: positively impacts

Q: And the “Abundance of amino acids and their derivatives” value ([9]; most metabolites of the cluster)?
A: upward trend
